Test results taken from ChEMBL document CHEMBL3297654, “Synthesis, antimicrobial and cytotoxic activities, and structure-activity relationships of gypsogenin derivatives against human cancer cells” (Eur J Med Chem, 2014).
In brackets after ≈: the same amount, converted by molar mass. Activity calls are given as the source filed them. No cut-off for these calls is given here.

How the values were obtained:
[1] = tested on: Bacillus cereus; assay: Antimicrobial activity against Bacillus cereus ATCC 11778 for 24 hrs by microdillution method; assay type: functional; details: ATCC 11778, 24 h
Method in brief: (§1)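 Broth microdilution. Compound is dissolved in DMSO (2 mg/mL) and diluted in Mueller Hinton broth as two-fold serial dilutions from 256 to 0.125 µg/mL. Bacteria are pre-grown in nutrient broth at 30 °C, and the final inoculum is about 10^6 cfu/mL. Tests are incubated 37 °C for 24 h. MIC is the lowest concentration giving complete inhibition. Streptomycin is the positive control.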

[2] = tested on: HeLa; assay: Induction of apoptosis in human HeLa cells at 20 uM after 48 hrs by Hoechst 33258/propidium iodide staining based phase contrast microscopic analysis; assay type: functional
Method in brief: (§2)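 Cells in 48-well plates treated with 0.5, 10, 20 or 40 µM for 24 and 48 h. Values are read at 48 h, 20 µM for test agents and 0.5 µM for controls. Staining is Hoechst 33258/propidium iodide double staining with fluorescence microscopy. Blue nuclei are viable or early-to-mid apoptotic, and pink nuclei are late apoptotic or necrotic. Apoptosis and necrosis are scored from chromatin condensation as % of cells. Cells are grown at 37 °C in 5% CO2 in RPMI, DMEM or McCoy's 5A with 10–15% heat-inactivated FCS.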

[3] = tested on: Candida tropicalis; assay: Antimicrobial activity against Candida tropicalis assessed as zone of inhibition at 30 uL for 24 hrs at 30 degC by disk diffusion test; assay type: functional, organism-based
Method in brief: (§3)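 Agar well diffusion on Mueller Hinton agar seeded with 0.1 mL broth culture (18–24 h), adjusted to 0.5 McFarland (about 1×10^8 bacteria or 1×10^6 yeast cells/mL). A 6 mm well is filled with 30 µL of compound from a fresh 1000 µg/mL DMSO stock. Plates are held at 30 °C for 24 h and inhibition zone diameter is read in mm.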

[4] = tested on: Escherichia coli; assay: Antimicrobial activity against Escherichia coli ATCC 25922 assessed as zone of inhibition at 30 uL for 24 hrs at 37 degC by disk diffusion test; assay type: functional, organism-based
Method in brief: (§4)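 Compound (30 µL of a fresh 1000 µg/mL DMSO stock) goes into a 6 mm well cut in Mueller Hinton agar inoculated with 0.1 mL broth culture adjusted to 0.5 McFarland (about 1×10^8 cells/mL). Plates are incubated 24 h at 37 °C, then zone of inhibition diameter is measured in mm.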

[5] = tested on: Pseudomonas aeruginosa; assay: Antimicrobial activity against Pseudomonas aeruginosa ATCC 35032 assessed as zone of inhibition at 30 uL for 24 hrs at 37 degC by disk diffusion test; assay type: functional, organism-based; method in brief: as §4
[6] = tested on: HL-60; assay: Induction of apoptosis in human HL60 cells at 20 uM after 48 hrs by Hoechst 33258/propidium iodide staining based phase contrast microscopic analysis; assay type: functional; method in brief: as §2
[7] = tested on: Bacillus cereus; assay: Antimicrobial activity against Bacillus cereus ATCC 11778 assessed as zone of inhibition at 30 uL for 24 hrs at 30 degC by disk diffusion test; assay type: functional; method in brief: as §3
[8] = tested on: HT-29; assay: Induction of apoptosis in human HT-29 cells at 20 uM after 48 hrs by Hoechst 33258/propidium iodide staining based phase contrast microscopic analysis; assay type: functional; method in brief: as §2
[9] = tested on: Candida albicans; assay: Antimicrobial activity against Candida albicans ATCC 10231 assessed as zone of inhibition at 30 uL for 24 hrs at 30 degC by disk diffusion test; assay type: functional, organism-based; method in brief: as §3
[10] = tested on: SAOS-2; assay: Induction of necrosis in human Saos2 cells at 20 uM after 48 hrs by Hoechst 33258/propidium iodide staining based […] microscopic analysis; assay type: functional; method in brief: as §2
[11] = tested on: HL-60; assay: Antiproliferative activity against human HL60 cells after 24 and 72 hrs by MTT assay; assay type: functional, cell-based
Method in brief: (§5)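 ATCC human cell lines are kept in RPMI, DMEM or McCoy's 5A with 10–15% heat-inactivated FCS at 37 °C and 5% CO2. They are seeded at 1×10^4–1×10^5 cells/mL in 48-well plates and exposed to 0.5, 10, 20 or 40 µM. Viability is read by MTT (590 nm) at 24 and 72 h. Growth is expressed relative to untreated cells and IC50 is fitted, in triplicate.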

[12] = tested on: MCF7; assay: Antiproliferative activity against human MCF7 cells after 24 and 72 hrs by MTT assay; assay type: functional, cell-based; method in brief: as §5
[13] = tested on: Bacillus subtilis; assay: Antimicrobial activity against Bacillus subtilis ATCC 6633 for 24 hrs by microdillution method; assay type: functional; details: ATCC 6633, 24 h; method in brief: as §1
[14] = tested on: Bacillus thuringiensis; assay: Antimicrobial activity against Bacillus thuringiensis for 24 hrs by microdillution method; assay type: functional; method in brief: as §1
[15] = tested on: Saccharomyces cerevisiae; assay: Antimicrobial activity against Saccharomyces cerevisiae ATCC 9763 assessed as zone of inhibition at 30 uL for 24 hrs at 30 degC by disk diffusion test; assay type: functional, organism-based; method in brief: as §3
[16] = tested on: HeLa; assay: Antiproliferative activity against human HeLa cells after 24 and 72 hrs by MTT assay; assay type: functional, cell-based; method in brief: as §5
[17] = tested on: HT-29; assay: Antiproliferative activity against human HT-29 cells after 24 and 72 hrs by MTT assay; assay type: functional, cell-based; method in brief: as §5
[18] = tested on: MCF7; assay: Induction of apoptosis in human MCF7 cells at 20 uM after 48 hrs by Hoechst 33258/propidium iodide staining based phase contrast microscopic analysis; assay type: functional; method in brief: as §2
[19] = Antiproliferative activity against human Saos2 cells after 24 and 72 hrs by MTT assay; assay type: functional, cell-based; details: SAOS-2; method in brief: as §5
[20] = tested on: HT-29; assay: Induction of necrosis in human HT-29 cells at 20 uM after 48 hrs by Hoechst 33258/propidium iodide staining based phase contrast microscopic analysis; assay type: functional; method in brief: as §2
[21] = tested on: Staphylococcus epidermidis; assay: Antimicrobial activity against Staphylococcus epidermidis ATCC 12228 assessed as zone of inhibition at 30 uL for 24 hrs at 37 degC by disk diffusion test; assay type: functional, organism-based; method in brief: as §4
[22] = tested on: Salmonella typhimurium; assay: Antimicrobial activity against Salmonella typhimurium ATCC 14028 assessed as zone of inhibition at 30 uL for 24 hrs at 37 degC by disk diffusion test; assay type: functional, organism-based; details: Salmonella enterica subsp. enterica serovar Typhimurium; method in brief: as §4
[23] = tested on: HeLa; assay: Induction of necrosis in human HeLa cells at 20 uM after 48 hrs by Hoechst 33258/propidium iodide staining based phase contrast microscopic analysis; assay type: functional; method in brief: as §2
[24] = tested on: Proteus vulgaris; assay: Antimicrobial activity against Proteus vulgaris ATCC 33420 assessed as zone of inhibition at 30 uL for 24 hrs at 37 degC by disk diffusion test; assay type: functional, organism-based; method in brief: as §4
[25] = tested on: Nakaseomyces glabratus; assay: Antimicrobial activity against Candida glabrata assessed as zone of inhibition at 30 uL for 24 hrs at 30 degC by disk diffusion test; assay type: functional, organism-based; method in brief: as §3
[26] = tested on: Klebsiella pneumoniae; assay: Antimicrobial activity against Klebsiella pneumoniae ATCC 13882 assessed as zone of inhibition at 30 uL for 24 hrs at 37 degC by disk diffusion test; assay type: functional, organism-based; method in brief: as §4
[27] = tested on: SAOS-2; assay: Induction of apoptosis in human Saos2 cells at 20 uM after 48 hrs by Hoechst 33258/propidium iodide staining based phase contrast microscopic analysis; assay type: functional; method in brief: as §2
[28] = tested on: Caco-2; assay: Induction of apoptosis in human Caco2 cells at 20 uM after 48 hrs by Hoechst 33258/propidium iodide staining based phase contrast microscopic analysis; assay type: functional; method in brief: as §2
[29] = tested on: Micrococcus luteus; assay: Antimicrobial activity against Micrococcus luteus ATCC 9341 assessed as zone of inhibition at 30 uL for 24 hrs at 30 degC by disk diffusion test; assay type: functional, organism-based; method in brief: as §3
[30] = tested on: Staphylococcus aureus; assay: Antimicrobial activity against Staphylococcus aureus ATCC 25923 assessed as zone of inhibition at 30 uL for 24 hrs at 37 degC by disk diffusion test; assay type: functional, organism-based; method in brief: as §4
[31] = tested on: Cyberlindnera jadinii; assay: Antimicrobial activity against Candida utilis ATCC 9950 assessed as zone of inhibition at 30 uL for 24 hrs at 30 degC by disk diffusion test; assay type: functional, organism-based; method in brief: as §3
[32] = tested on: Caco-2; assay: Induction of necrosis in human Caco2 cells at 20 uM after 48 hrs by Hoechst 33258/propidium iodide staining based phase contrast microscopic analysis; assay type: functional; method in brief: as §2
[33] = tested on: HL-60; assay: Induction of necrosis in human HL60 cells at 20 uM after 48 hrs by Hoechst 33258/propidium iodide staining based phase contrast microscopic analysis; assay type: functional; method in brief: as §2
[34] = tested on: Enterococcus faecalis; assay: Antimicrobial activity against Enterococcus faecalis ATCC 29212 assessed as zone of inhibition at 30 uL for 24 hrs at 37 degC by disk diffusion test; assay type: functional, organism-based; method in brief: as §4
[35] = tested on: MCF7; assay: Induction of necrosis in human MCF7 cells at 20 uM after 48 hrs by Hoechst 33258/propidium iodide staining based phase contrast microscopic analysis; assay type: functional; method in brief: as §2
[36] = tested on: Bacillus subtilis; assay: Antimicrobial activity against Bacillus subtilis ATCC 6633 assessed as zone of inhibition at 30 uL for 24 hrs at 30 degC by disk diffusion test; assay type: functional; method in brief: as §3
[37] = tested on: Bacillus thuringiensis; assay: Antimicrobial activity against Bacillus thuringiensis assessed as zone of inhibition at 30 uL for 24 hrs at 30 degC by disk diffusion test; assay type: functional; method in brief: as §3
[38] = tested on: Caco-2; assay: Antiproliferative activity against human Caco2 cells after 24 and 72 hrs by MTT assay; assay type: functional, cell-based; method in brief: as §5

SMILES	MIC [1] [µg/mL]	Activity [2] [%]	diameter of the inhibition zone (DIZ) [3]	diameter of the inhibition zone (DIZ) [4]	diameter of the inhibition zone (DIZ) [5]	Activity [6] [%]	diameter of the inhibition zone (DIZ) [7] [mm]	Activity [8] [%]	diameter of the inhibition zone (DIZ) [9]	Activity [10] [%]	IC50 [11] [µM]	IC50 [12] [µM]	MIC [13] [µg/mL]	MIC [14] [µg/mL]	diameter of the inhibition zone (DIZ) [15]	IC50 [16] [µM]	IC50 [17] [µM]	Activity [18] [%]	IC50 [19] [µM]	Activity [20] [%]	further results
CC(=O)O[C@H]1CC[C@]2(C)[C@H]3CC=C4[C@@H]5CC(C)(C)CC[C@]5(C(=O)O)CC[C@@]4(C)[C@]3(C)CC[C@H]2[C@]1(C)/C=N\O	64 (≈ 121 µM)	0	inactive	inactive	inactive	6	12	0.6	inactive	46	5.98	10.8	32 (≈ 60.6 µM)	64 (≈ 121 µM)	inactive	116	6.71	5	8.95	28	diameter of the inhibition zone (DIZ) [21]: inactive; diameter of the inhibition zone (DIZ) [22]: inactive; Activity [23]: 64%; diameter of the inhibition zone (DIZ) [24]: inactive; diameter of the inhibition zone (DIZ) [25]: inactive; diameter of the inhibition zone (DIZ) [26]: inactive; Activity [27]: 1%; Activity [28]: 0%; diameter of the inhibition zone (DIZ) [29]: inactive; diameter of the inhibition zone (DIZ) [30]: inactive; diameter of the inhibition zone (DIZ) [31]: inactive; Activity [32]: 17%; Activity [33]: 52%; diameter of the inhibition zone (DIZ) [34]: inactive; Activity [35]: 55%; diameter of the inhibition zone (DIZ) [36]: 13 mm; diameter of the inhibition zone (DIZ) [37]: 12 mm; IC50 [38]: 28.2 µM
CC(=O)O[C@H]1CC[C@]2(C)[C@H]3CC=C4[C@@H]5CC(C)(C)CC[C@]5(C(=O)O)CC[C@@]4(C)[C@]3(C)CC[C@H]2[C@]1(C)C=O	128 (≈ 250 µM)	4	inactive	inactive	inactive	8	9	0.8	inactive	44	10.8	20.5	64 (≈ 125 µM)	128 (≈ 250 µM)	inactive	35	11.1	5	8.24	20	diameter of the inhibition zone (DIZ) [21]: inactive; diameter of the inhibition zone (DIZ) [22]: inactive; Activity [23]: 33%; diameter of the inhibition zone (DIZ) [24]: inactive; diameter of the inhibition zone (DIZ) [25]: inactive; diameter of the inhibition zone (DIZ) [26]: inactive; Activity [27]: 3%; Activity [28]: 3%; diameter of the inhibition zone (DIZ) [29]: inactive; diameter of the inhibition zone (DIZ) [30]: inactive; diameter of the inhibition zone (DIZ) [31]: inactive; Activity [32]: 55%; Activity [33]: 25%; diameter of the inhibition zone (DIZ) [34]: inactive; Activity [35]: 29%; diameter of the inhibition zone (DIZ) [36]: 11 mm; diameter of the inhibition zone (DIZ) [37]: 10 mm; IC50 [38]: 17.4 µM
